Test results reported in ChEMBL document CHEMBL1131114 (J Med Chem, 1998).

molecular target: Sodium-dependent dopamine transporter (Rattus norvegicus, UniProt P23977); test: Displacement of [3H]WIN-35428(0.5 nM) from Dopamine transporter
Outline: (§1)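 IC50 is taken as inhibition of specific binding. Values are mean ± standard error of three or four experiments, with triplicate determinations at each concentration.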

Chain of Sodium-dependent dopamine transporter (P23977 whole entry): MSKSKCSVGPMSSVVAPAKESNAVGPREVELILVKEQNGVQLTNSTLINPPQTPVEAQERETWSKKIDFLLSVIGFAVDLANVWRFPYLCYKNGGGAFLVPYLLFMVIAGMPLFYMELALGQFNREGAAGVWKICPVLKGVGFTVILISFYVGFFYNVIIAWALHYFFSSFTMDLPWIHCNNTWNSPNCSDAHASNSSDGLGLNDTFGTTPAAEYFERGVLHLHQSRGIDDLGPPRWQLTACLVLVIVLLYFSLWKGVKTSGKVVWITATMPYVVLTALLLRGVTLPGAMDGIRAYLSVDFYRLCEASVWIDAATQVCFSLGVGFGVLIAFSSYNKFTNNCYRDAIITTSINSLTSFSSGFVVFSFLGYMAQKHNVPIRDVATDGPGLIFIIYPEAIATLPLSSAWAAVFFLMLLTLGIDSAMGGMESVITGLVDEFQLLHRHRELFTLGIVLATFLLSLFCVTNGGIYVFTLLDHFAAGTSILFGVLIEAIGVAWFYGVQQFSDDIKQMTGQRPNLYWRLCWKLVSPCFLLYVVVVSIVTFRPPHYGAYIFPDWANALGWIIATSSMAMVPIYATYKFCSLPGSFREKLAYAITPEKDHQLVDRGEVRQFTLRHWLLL

Going from `CN1C2CC[C@@H]1C[C@@H](c1ccc(F)cc1)[C@@H]2COc1ccc2c(c1)OCO2` to `CN1C2CC[C@@H]1[C@@H](COc1ccc3c(c1)OCO3)[C@@H](c1ccc(F)cc1)C2`, the IC50 rises from 3.01 nM to 298 nM (99-fold). The first is the more potent here.

Going from `Fc1ccc([C@H]2CC3CCC(N3)[C@H]2COc2ccc3c(c2)OCO3)cc1` (stereo in doubt; 4f) to `Fc1ccc([C@H]2CC3CCC(N3)[C@@H]2COc2ccc3c(c2)OCO3)cc1` (stereo partly specified), the IC50 falls from 403 nM to 142 nM (2.8-fold). The second is the more potent here.

First: Fc1ccc([C@@H]2CC3CCC(N3)[C@@H]2COc2ccc3c(c2)OCO3)cc1 (stereo partly specified)
Second: Fc1ccc([C@@H]2CC3CCC(N3)[C@H]2COc2ccc3c(c2)OCO3)cc1 (stereo in doubt; 4c)
The IC50 of the first is 7.2-fold higher: 27.6 nM for the first, 3.86 nM for the second.

First: CN1C2CC[C@@H]1C[C@H](c1ccc(F)cc1)[C@@H]2COc1ccc2c(c1)OCO2
Second: CN1C2CC[C@@H]1[C@@H](COc1ccc3c(c1)OCO3)[C@H](c1ccc(F)cc1)C2
The IC50 of the first is 3.4-fold lower: 308 nM for the first, 1050 nM for the second.

`Fc1ccc([C@H]2CC3CCC(N3)[C@H]2COc2ccc3c(c2)OCO3)cc1` (stereo in doubt; 4a) and `Fc1ccc([C@@H]2CC3CCC(N3)[C@H]2COc2ccc3c(c2)OCO3)cc1` (stereo in doubt; 4d) are within 1.5-fold of each other in IC50: 835 nM for the first, 1210 nM for the second.

Compared with `CN1C2CC[C@@H]1C[C@H](c1ccc(F)cc1)[C@H]2COc1ccc2c(c1)OCO2`, `CN1C2CC[C@@H]1[C@H](COc1ccc3c(c1)OCO3)[C@H](c1ccc(F)cc1)C2` is 8.7-fold higher in IC50: 172 nM for the first, 1500 nM for the second. The first is the more potent here.

molecular target: Sodium-dependent serotonin transporter (Rattus norvegicus, UniProt P31652); test: Inhibition of [3H]paroxetine (0.2 nM) binding to 5-HT transporter; outline: as §1
Sequence (P31652 whole entry): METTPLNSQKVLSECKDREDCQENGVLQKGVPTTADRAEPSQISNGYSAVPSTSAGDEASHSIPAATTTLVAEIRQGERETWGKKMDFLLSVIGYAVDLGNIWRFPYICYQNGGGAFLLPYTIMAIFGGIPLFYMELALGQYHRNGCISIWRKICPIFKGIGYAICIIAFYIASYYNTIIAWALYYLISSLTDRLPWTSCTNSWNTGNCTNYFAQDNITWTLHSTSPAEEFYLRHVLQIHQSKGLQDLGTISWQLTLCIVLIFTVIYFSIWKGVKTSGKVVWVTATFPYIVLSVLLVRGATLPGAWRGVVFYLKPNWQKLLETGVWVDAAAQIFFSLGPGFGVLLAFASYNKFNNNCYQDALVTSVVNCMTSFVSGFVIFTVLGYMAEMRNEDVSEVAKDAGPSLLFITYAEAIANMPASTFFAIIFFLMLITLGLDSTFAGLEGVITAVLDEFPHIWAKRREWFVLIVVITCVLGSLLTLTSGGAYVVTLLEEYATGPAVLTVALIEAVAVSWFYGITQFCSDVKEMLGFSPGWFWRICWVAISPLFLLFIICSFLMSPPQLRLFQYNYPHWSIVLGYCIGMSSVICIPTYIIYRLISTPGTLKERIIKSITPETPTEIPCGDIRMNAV

First: CN1C2CC[C@@H]1C[C@@H](c1ccc(F)cc1)[C@@H]2COc1ccc2c(c1)OCO2
Second: CN1C2CC[C@@H]1[C@@H](COc1ccc3c(c1)OCO3)[C@@H](c1ccc(F)cc1)C2
The IC50 of the first is 2.4-fold higher: 422 nM for the first, 178 nM for the second.

Compared with `Fc1ccc([C@H]2CC3CCC(N3)[C@H]2COc2ccc3c(c2)OCO3)cc1` (stereo in doubt; 4f), `Fc1ccc([C@H]2CC3CCC(N3)[C@@H]2COc2ccc3c(c2)OCO3)cc1` (stereo partly specified) is 4.7-fold higher in IC50: 19 nM for the first, 90 nM for the second. The first is the more potent here.

First: Fc1ccc([C@@H]2CC3CCC(N3)[C@@H]2COc2ccc3c(c2)OCO3)cc1 (stereo partly specified)
Second: Fc1ccc([C@@H]2CC3CCC(N3)[C@H]2COc2ccc3c(c2)OCO3)cc1 (stereo in doubt; 4c)
The IC50 of the first is 9.9-fold higher: 55.8 nM for the first, 5.62 nM for the second.

Going from `CN1C2CC[C@@H]1C[C@H](c1ccc(F)cc1)[C@@H]2COc1ccc2c(c1)OCO2` to `CN1C2CC[C@@H]1[C@@H](COc1ccc3c(c1)OCO3)[C@H](c1ccc(F)cc1)C2`, the IC50 falls from 294 nM to 88.1 nM (3.3-fold).

`Fc1ccc([C@H]2CC3CCC(N3)[C@H]2COc2ccc3c(c2)OCO3)cc1` (stereo in doubt; 4a) and `Fc1ccc([C@@H]2CC3CCC(N3)[C@H]2COc2ccc3c(c2)OCO3)cc1` (stereo in doubt; 4d) are within 1.5-fold of each other in IC50: 480 nM for the first, 424 nM for the second.

Going from `CN1C2CC[C@@H]1C[C@H](c1ccc(F)cc1)[C@H]2COc1ccc2c(c1)OCO2` to `CN1C2CC[C@@H]1[C@H](COc1ccc3c(c1)OCO3)[C@H](c1ccc(F)cc1)C2`, the IC50 rises from 52.9 nM to 447 nM (8.4-fold).

molecular target: Norepinephrine transporter (Rattus norvegicus, UniProt Q9WTR4); test: Inhibition of [3H]nisoxetine (0.5 nM) binding to Noradrenaline transporter; outline: as §1
Sequence (Q9WTR4 whole entry): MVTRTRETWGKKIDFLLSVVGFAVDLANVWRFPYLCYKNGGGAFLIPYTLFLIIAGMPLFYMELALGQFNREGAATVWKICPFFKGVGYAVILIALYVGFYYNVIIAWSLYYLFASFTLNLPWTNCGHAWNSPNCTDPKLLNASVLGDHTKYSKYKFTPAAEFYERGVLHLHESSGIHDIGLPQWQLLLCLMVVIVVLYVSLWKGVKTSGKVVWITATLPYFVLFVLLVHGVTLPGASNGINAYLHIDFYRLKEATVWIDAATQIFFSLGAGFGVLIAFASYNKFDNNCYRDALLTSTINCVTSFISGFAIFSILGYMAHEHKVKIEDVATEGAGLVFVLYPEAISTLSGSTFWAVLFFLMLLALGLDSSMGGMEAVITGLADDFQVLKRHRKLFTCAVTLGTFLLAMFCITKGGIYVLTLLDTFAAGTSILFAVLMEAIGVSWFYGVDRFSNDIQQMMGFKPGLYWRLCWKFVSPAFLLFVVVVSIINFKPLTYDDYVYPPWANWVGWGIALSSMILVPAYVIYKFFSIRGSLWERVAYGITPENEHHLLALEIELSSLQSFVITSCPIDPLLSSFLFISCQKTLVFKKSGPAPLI

First: CN1C2CC[C@@H]1C[C@@H](c1ccc(F)cc1)[C@@H]2COc1ccc2c(c1)OCO2
Second: CN1C2CC[C@@H]1[C@@H](COc1ccc3c(c1)OCO3)[C@@H](c1ccc(F)cc1)C2
The IC50 of the first is 100-fold lower: 123 nM for the first, 12400 nM for the second. The first is the more potent here.

`Fc1ccc([C@H]2CC3CCC(N3)[C@H]2COc2ccc3c(c2)OCO3)cc1` (stereo in doubt; 4f) and `Fc1ccc([C@H]2CC3CCC(N3)[C@@H]2COc2ccc3c(c2)OCO3)cc1` (stereo partly specified) are within 1.5-fold of each other in IC50: 1990 nM for the first, 2500 nM for the second.

First: Fc1ccc([C@@H]2CC3CCC(N3)[C@@H]2COc2ccc3c(c2)OCO3)cc1 (stereo partly specified)
Second: Fc1ccc([C@@H]2CC3CCC(N3)[C@H]2COc2ccc3c(c2)OCO3)cc1 (stereo in doubt; 4c)
The IC50 of the first is 120-fold higher: 1690 nM for the first, 14.4 nM for the second. The second is the more potent here.

First: CN1C2CC[C@@H]1C[C@H](c1ccc(F)cc1)[C@@H]2COc1ccc2c(c1)OCO2
Second: CN1C2CC[C@@H]1[C@@H](COc1ccc3c(c1)OCO3)[C@H](c1ccc(F)cc1)C2
The IC50 of the first is 5.2-fold lower: 5300 nM for the first, 27600 nM for the second. The first is the more potent here.

Compared with `Fc1ccc([C@H]2CC3CCC(N3)[C@H]2COc2ccc3c(c2)OCO3)cc1` (stereo in doubt; 4a), `Fc1ccc([C@@H]2CC3CCC(N3)[C@H]2COc2ccc3c(c2)OCO3)cc1` (stereo in doubt; 4d) is 2.2-fold lower in IC50: 37400 nM for the first, 17300 nM for the second. The second is the more potent here.

Going from `CN1C2CC[C@@H]1C[C@H](c1ccc(F)cc1)[C@H]2COc1ccc2c(c1)OCO2` to `CN1C2CC[C@@H]1[C@H](COc1ccc3c(c1)OCO3)[C@H](c1ccc(F)cc1)C2`, the IC50 falls from 26600 nM to 2920 nM (9.1-fold).
